From ChEMBL document CHEMBL1129951, “Synthesis and antitumor evaluation of new thiazolo[5,4-b]quinoline derivatives” (J Med Chem, 1997)

What was measured:
P388 = experiment: In vitro cytotoxicity against P-388 (mouse leukemia) cell line.; assay type: functional, cell-based
How it was run: (§1)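 Growth-inhibition screen adapted from Bergeron et al. Cells were kept in exponential growth in EMEM with 5% FCS, 10^-2 M sodium bicarbonate, penicillin G and streptomycin (0.1 g/L each) and 2.0 mM L-glutamine. P-388 was grown as a suspension and seeded at 1 × 10^4 cells/well. A-549 and HT-29 were grown as monolayers and seeded at 2 × 10^4 cells/well.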

A549 = experiment: In vitro cytotoxicity against A-549 (human lung carcinoma) cell line.; assay type: functional, cell-based; how it was run: as §1
[1] = pKa value was determined by differential pulse polarography; assay type: physicochemical
HT-29 = experiment: In vitro cytotoxicity against HT-29 (human colon) cell line.; assay type: functional, cell-based; how it was run: as §1

Compound	IC50 (P388)	IC50 (A549)	pKa [1]	IC50 (HT-29)
Cc1ccc2nc3sc(N4CCN(C)CC4)nc3c(O)c2c1	16.9 µM	29.6 µM	10	17 µM
CSc1nc2c(O)c3cc(F)ccc3nc2s1	> 66.1 µM	> 66.1 µM	5.7	> 66.1 µM
Cc1ccc2nc3sc(S(C)(=O)=O)nc3c(O)c2c1	> 60.4 µM	> 60.4 µM	4	> 60.4 µM
CSc1nc2c(O)c3cc(C)ccc3nc2s1	> 66.9 µM	> 66.9 µM	4.6	> 66.9 µM
CCN(CC)CCCNc1c2ccccc2nc2sc(SC)nc12	6 µM	6 µM	7.5	6 µM
CS(=O)(=O)c1nc2c(O)c3cc(F)ccc3nc2s1	6 µM	6 µM	5.5	6 µM
CN1CCN(c2nc3c(O)c4ccccc4nc3s2)CC1	18.8 µM	18.8 µM	8.6	18.8 µM
CSc1nc2c(O)c3ccccc3nc2s1	> 70.2 µM	> 70.2 µM	5.9	> 70.2 µM
CS(=O)(=O)c1nc2c(O)c3ccccc3nc2s1	32.4 µM	32.4 µM	5.2	32.4 µM
CCN(CC)CCNc1nc2c(O)c3ccccc3nc2s1	5.76 µM	7.22 µM	9.3	7.22 µM
CN1CCN(c2nc3c(O)c4cc(F)ccc4nc3s2)CC1	> 56.4 µM	> 56.4 µM	8	> 56.4 µM
CSc1nc2c(N(C)CCCN(C)C)c3ccccc3nc2s1	12.1 µM	12.1 µM	6.5	12.1 µM
CCN(CC)CCCNc1c2cc(C)ccc2nc2sc(SC)nc12	5.4 µM	5.4 µM	7.9	5.4 µM
CCN(CC)CCNc1nc2c(O)c3cc(C)ccc3nc2s1	3.3 µM	5.6 µM	8.4	3.3 µM
CCN(CC)CCNc1nc2c(O)c3cc(F)ccc3nc2s1	1.65 µM	2.9 µM	8.3	5 µM
Oc1c2ccccc2nc2sc(Cl)nc12	5.3 µM	11.6 µM	5.9	11.6 µM
Oc1c2cc(F)ccc2nc2sc(Cl)nc12	7.4 µM	7.4 µM	4.9	7.4 µM
Cc1ccc2nc3sc(Cl)nc3c(O)c2c1	34.6 µM	34.6 µM	5	34.6 µM
